These results are taken from ChEMBL document CHEMBL4024772, “Aniline-Based Inhibitors of Influenza H1N1 Virus Acting on Hemagglutinin-Mediated Fusion” (J Med Chem, 2018).

The test system of series [1] is Influenza A virus. The experiment in a line: Antiviral activity against Influenza A virus (A/Puerto Rico/8/34(H1N1)) infected in MDCK cells assessed as inhibition of virus-induced cytopathicity after 72 hrs by MTS assay. To be noted: A/Puerto Rico/8/1934(H1N1). Format: functional, cell-based. In a few lines:
(§1)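 MDCK cells infected with influenza virus; viral cytopathic effect scored microscopically at 3 days post infection and confirmed by colorimetric formazan-based MTS viability assay. EC50 is the concentration giving 50% inhibition of viral cytopathicity. For A/HK/7/87 (H3N2) and B/HongKong/5/1972, the highest tested concentration was 100 μM.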

The nature of series [2]: Antiviral activity against Influenza A virus (A/Virginia/ATCC3/2009(H1N1)) infected in MDCK cells assessed as inhibition of virus-induced cytopathicity after 72 hrs by MTS assay. The series is classed as functional, cell-based, Influenza A virus (A/Virginia/03/2009(H1N1)). In a few lines: as §1
(In general: Cytopathic effects are the visible damage that an infection or toxin causes in cultured cells.)

Series [3] deals with Influenza A virus (A/duck/Hunan/795/2002(H5N1)). The experiment in a line: Inhibition of HeLa cell expressing Influenza A virus (A/duck/Hunan/795/2002(H5N1)) hemagglutinin H5-mediated polykaryon formation at 100 uM preincubated for 15 mins followed by 5 mins of exposure to compound diluted in acidified PBS-CM of pH 5.2 and subsequent incubation with medium containing 10% fetal calf serum for 3 hrs by Giemsa staining-based inverted microscopy relative to control. In a few lines:
(§2)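 HA-transfected cells preincubated with compound, briefly exposed to pH 5.2 to trigger fusion, then kept in medium 3 h for polykaryon formation. Polykaryons were counted in microscopic fields. EC50 is the concentration giving 50% of the polykaryon number of the no-compound control (mean ± SEM, n = 3). Single-concentration tests used 100 μM.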

Series [4] is described as follows: Inhibition of HeLa cell expressing Influenza A virus (A/duck/Hunan/795/2002(H5N1)) hemagglutinin H5-mediated polykaryon formation preincubated for 15 mins followed by 5 mins of exposure to compound diluted in acidified PBS-CM of pH 5.2 and subsequent incubation with medium containing 10% fetal calf serum for 3 hrs by Giemsa staining-based inverted microscopy. The essentials: as §2

The test system of series [5] is Influenza B virus. The experiment in a line: Antiviral activity against Influenza B virus (B/Hong Kong/05/1972) infected in MDCK cells assessed as inhibition of virus-induced cytopathicity at 100 uM after 72 hrs. The series is classed as functional, cell-based. The essentials:
as §1

Series [6] can be described thus: Cytotoxicity against MDCK cells assessed as decrease in cell viability after 72 hrs by MTS assay. To be noted: dog. Format: cell-based, Canis lupus familiaris. In a few lines:
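Uninfected MDCK cells exposed to compound alongside the antiviral assay. Viability was read by colorimetric formazan-based MTS assay, and CC50 is the concentration giving 50% cytotoxicity.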
(Tetrazolium assays rely on reduction of a dye to a coloured formazan, in cell work by metabolically active cells.)

Series [7] in a line: Inhibition of Influenza A virus (A/Puerto Rico/8/34(H1N1)) neuraminidase using fetuin as substrate. More on the design: species or system Influenza A virus (A/Puerto Rico/8/1934(H1N1)).
Series [8] relates to Influenza A virus (A/X-31(H3N2)). The experiment in a line: Inhibition of HeLa cell expressing Influenza A virus (A/X-31(H3N2)) hemagglutinin H3-mediated polykaryon formation preincubated for 15 mins followed by 5 mins of exposure to compound diluted in acidified PBS-CM of pH 5 and subsequent incubation with medium containing 10% fetal calf serum for 3 hrs by Giemsa staining-based inverted microscopy. The essentials:
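Polykaryon assay with cells transfected with H3 HA (A/X31). Cells were preincubated with compound, exposed to low pH to induce cell–cell fusion, then kept in medium 3 h. Polykaryons were counted microscopically relative to the no-compound control.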

Series [9] can be described thus: Inhibition of HeLa cell expressing Influenza A virus (A/Puerto Rico/8/34(H1N1)) hemagglutinin H1-mediated polykaryon formation preincubated for 15 mins followed by 5 mins of exposure to compound diluted in acidified PBS-CM of pH 5.2 and subsequent incubation with medium containing 10% fetal calf serum for 3 hrs by Giemsa staining-based inverted microscopy. Further details: species or system Influenza A virus (A/Puerto Rico/8/1934(H1N1)). In a few lines: as §2

Series [10] has as its system Influenza A virus. The experiment in a line: Antiviral activity against Influenza A virus (A/Puerto Rico/8/34(H1N1)) infected in MDCK cells assessed as inhibition of virus-induced cytopathicity after 72 hrs by microscopic method. The note with it: A/Puerto Rico/8/1934(H1N1). Format: functional, cell-based. In a few lines: as §1
Series [11] relates to Influenza A virus (A/Puerto Rico/8/1934(H1N1)). The experiment in a line: Inhibition of HeLa cell expressing Influenza A virus (A/Puerto Rico/8/34(H1N1)) hemagglutinin H1-mediated polykaryon formation at 100 uM preincubated for 15 mins followed by 5 mins of exposure to compound diluted in acidified PBS-CM of pH 5.2 and subsequent incubation with medium containing 10% fetal calf serum for 3 hrs by Giemsa staining-based inverted microscopy relative to control. The essentials:
as §2

For series [12], the system named is Influenza A virus. The experiment in a line: Binding affinity to recombinant Influenza A virus polyhistidine-tagged hemagglutinin H5 expressed in baculovirus infected insect Sf9 cells at 100 uM by STD NMR method. In a few lines:
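Saturation-transfer difference NMR with 100 μM compound and 1 μM recombinant H5 HA in 20 mM phosphate pH 7.5, 150 mM NaCl, 100% 2H2O, at 25 °C on a 900 MHz spectrometer with cryoprobe. Relative STD signals were derived per proton.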

Series [13] can be described thus: Cytotoxicity against MDCK cells assessed as effect on cell morphology after 72 hrs by microscopic method. The series is classed as cell-based, Canis lupus familiaris. The note with it: dog. In a few lines: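 MDCK cells examined microscopically alongside the antiviral assay. MCC is the minimum compound concentration causing a microscopically detectable alteration of normal cell morphology.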

Series [14] in a line: Antiviral activity against Influenza A virus (A/Virginia/ATCC3/2009(H1N1)) infected in MDCK cells assessed as inhibition of virus-induced cytopathicity after 72 hrs by microscopic method. Format: functional, cell-based, Influenza A virus (A/Virginia/03/2009(H1N1)). In a few lines:
as §1

Series [15] concerns Influenza A virus (A/Hong Kong/7/1987(H3N2)). The experiment in a line: Antiviral activity against Influenza A virus (A/Hong Kong/7/1987(H3N2)) infected in MDCK cells assessed as inhibition of virus-induced cytopathicity at 100 uM after 72 hrs. Format: functional, cell-based. The essentials:
as §1

Series [16] concerns Human respirovirus 3. The experiment in a line: Antiviral activity against Parainfluenza virus 3 infected in African green monkey Vero cells assessed as inhibition of virus-induced cytopathicity after 3 to 6 days by microscopic method. The series is classed as functional. The note with it: Human respirovirus 3, Vero.
Series [17] concerns Coxsackievirus B4. The experiment in a line: Antiviral activity against Coxsackievirus B4 infected in African green monkey Vero cells assessed as inhibition of virus-induced cytopathicity after 3 to 6 days by microscopic method. Format: functional. To be noted: Enterovirus B.

Activity calls are given as the source filed them. The rule behind the calls is not given here.

For orientation: EC50 means the concentration needed to bring the measured effect to its halfway point. In general, inhibition refers to the relative decrease from the control value, in per cent. The CC50 is the concentration that lowers cell viability or growth by half. In general, IC50 refers to the concentration at which inhibition is half-maximal. As for `CC(C)c1ccccc1NCCN1CCCCC1`, the concentration for a half-maximal effect (EC50) worked out at 5.5 µM in series [1]; 1.5 µM in [2]; 39.6 µM in series [4]; 10.1 µM in series [9]; 4.6 µM in series [10]; 1.7 µM in series [14]. For the same compound, the inhibition in series [3] and in series [11] was 100% in each case. In addition, the inhibition entry in series [5], in [8] and in series [15] was “inactive” in each case. Also, in series [6], the CC50 at 72 h is > 100 µM. The IC50 in series [7] was > 100 µM. Moreover, the result in [12] was Active. In addition, the MCC at 72 h in series [13] is 100 µM.
In the case of `FC(F)(F)c1ccccc1NCC12CC3CC(CC(C3)C1)C2`, the EC50 in series [16] was 9 µM.
With `c1ccc(COc2ccc(NCC34CC5CC(CC(C5)C3)C4)cc2)cc1`, the concentration giving a half-maximal response (EC50) in [17] is 8.9 µM.
For `CCc1ccccc1OCCN1CCCCCC1`, the EC50 in series [1] is > 100 µM; in series [2] it was < 0.8 µM; in [4], 16.7 µM; in series [9], 9.6 µM; in series [10], > 100 µM; in series [14], 4 µM. Further, the inhibition in series [3] and in [11] was 100% throughout. Besides, the inhibition result in series [5], in series [8] and in series [15] was “inactive” each time. The CC50 at 72 h in [6] amounted to 11 µM. In [7], this compound yielded an IC50 of 100 µM. The MCC at 72 h in [13] stood at 20 µM.
